HGIII-sPLA2 inh = Inhibits HGIII-sPLA2 liposome hydrolysis, primary screen | AID 743126 | inhibition, % at 12.2 µM | 370,000 compounds, 0.56% hits | QFRET BODIPY PC-A2 liposome hydrolysis, fluorescence;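 active = inhibition above mean plus 3 SD of compounds lying within the high and low control bounds, cut at about 19% in these data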
Exocytosis inh = blocks lytic granule exocytosis | AID 651702 | inhibition, % at 10 µM | TALL-104 LAMP-1 surface exposure, flow cytometry; cells stimulated with thapsigargin and PMA | 360,000 compounds, 0.66% hits;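 active = inhibition above about 55%, limit read from the data; inconclusive = no clear call, values can overlap the other calls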
Bfl-1 A1 inh = inhibitors of the anti-apoptotic protein A1, read as caspase activation; caspase activation, % (no concentration beside the values); 330,000 compounds, 0.066% hits; MEF A1-2A-BIM cells, Caspase-Glo 3/7 luminescence, 3 h; percent of clofoctol response, vehicle zero;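 active = over half of replicate activation scores above 10%, or exactly half above 10 with the replicate mean above 10; inconclusive = replicate mean below 10 yet half the replicates above 10; inactive = over half of replicates below 10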
MC4R barr agon = agonists of human melanocortin 4 receptor (MC4R) beta-arrestin | P32245 | U2OS MC4R beta-arrestin complementation, luminescence; percent of melanotan II response, DMSO zero | activation, % at 8.9 µM | 360,000 compounds, 0.98% hits | AID 540308;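 active = activation above a per-plate cutoff, the mean activation of sample wells on that plate plus 3 SD, cut at about 8% in these data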
Target sequence (P32245 whole entry, looked up): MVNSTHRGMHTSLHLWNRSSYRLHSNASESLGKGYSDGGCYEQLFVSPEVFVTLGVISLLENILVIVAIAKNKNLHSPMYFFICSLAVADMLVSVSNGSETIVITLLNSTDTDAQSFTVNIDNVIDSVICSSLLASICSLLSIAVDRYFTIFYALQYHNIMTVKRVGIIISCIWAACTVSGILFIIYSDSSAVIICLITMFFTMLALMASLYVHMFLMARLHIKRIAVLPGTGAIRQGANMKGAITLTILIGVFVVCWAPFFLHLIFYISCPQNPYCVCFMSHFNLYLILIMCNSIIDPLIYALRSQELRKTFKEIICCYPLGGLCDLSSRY
MC4R antag cAMP = blocks human MC4R cAMP signaling. 360,000 compounds, 0.48% hits. MC4R-expressing cells, MTII-stimulated cAMP, LANCE TR-FRET. P32245. inhibition, % at 6.5 µM;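 active = inhibition above its plate's cutoff, the mean of tested wells on that plate plus 3 SD, cut at about 29% in these data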
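Material – human MC4R-expressing U2OS cells · Repeats – no replicates · Detection – TR-FRET with Eu-cAMP and labeled anti-cAMP, 671 nm · Times – compound 30 min, challenge 1 h, detection 1 h · Compound – single nominal compound dose of 6.5 µM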
NTR1 agonist = NTR1 (human) agonism; NTR1-U2OS beta-arrestin-GFP spot imaging, agonist mode; activation, % at 20 µM; 330,000 compounds, 0.17% hits;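 active = activation at or above 40% of the spot to cytoplasm intensity ratio, with at least 20 cells analyzed; inconclusive = wells under 20 cells, flagged as cytotoxic or low count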
Target sequence (P30989 whole entry, looked up): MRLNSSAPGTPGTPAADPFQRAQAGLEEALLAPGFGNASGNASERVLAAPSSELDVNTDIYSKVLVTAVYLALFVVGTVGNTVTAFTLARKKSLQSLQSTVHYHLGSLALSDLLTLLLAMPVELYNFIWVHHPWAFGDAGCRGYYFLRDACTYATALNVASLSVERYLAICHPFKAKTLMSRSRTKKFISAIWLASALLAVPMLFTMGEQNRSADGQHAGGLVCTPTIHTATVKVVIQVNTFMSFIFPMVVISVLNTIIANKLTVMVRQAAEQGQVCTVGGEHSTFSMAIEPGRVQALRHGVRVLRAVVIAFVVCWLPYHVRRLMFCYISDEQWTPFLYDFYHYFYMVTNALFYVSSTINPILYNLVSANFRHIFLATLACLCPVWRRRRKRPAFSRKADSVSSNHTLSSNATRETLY
Hits are given with their value. Compounds with a hit are over-represented: about 2.5% of the library has one in this group of screens.

Results for CC(C)(C)c1ccc(OCc2ccc(C(=O)N/N=C/c3ccc([N+](=O)[O-])cc3)o2)cc1 ?
HGIII-sPLA2 inh: inactive; Exocytosis inh: inactive; Bfl-1 A1 inh: inactive; MC4R barr agon: 9.1; MC4R antag cAMP: inactive; NTR1 agonist: inactive

Results for COC(=O)[C@]12C[C@H](CC(=O)NCc3ccc(C)o3)C(=O)N(Cc3ccc(Cl)cc3Cl)C1=C[C@H](COCc1ccccc1)O[C@@H]2C ?
HGIII-sPLA2 inh: inactive

Results for CS(=O)(=O)N1CCC(C(=O)Nc2cccc(C(F)(F)F)c2)CC1 ?
HGIII-sPLA2 inh: inactive; Exocytosis inh: inactive; Bfl-1 A1 inh: inactive; MC4R barr agon: inactive; MC4R antag cAMP: inactive; NTR1 agonist: inactive

Results for COc1ccc(CC(N)c2csc(NC(=O)c3cccc(OC(F)(F)F)c3)n2)cc1 (stereo not given) ?
HGIII-sPLA2 inh: inactive; Exocytosis inh: inactive; MC4R barr agon: 8.9; MC4R antag cAMP: inactive

Results for CCNc1ccc(Br)cc(C(=O)/C=C/c2c(Cl)cccc2Cl)c1=O ?
Exocytosis inh: 77.5; Bfl-1 A1 inh: inactive; MC4R barr agon: inactive; MC4R antag cAMP: inactive; NTR1 agonist: inactive

How did COc1cccc(NC(=O)CN(C)C(=O)c2cc(S(=O)(=O)N3CCCCCC3)ccc2OC)c1 do in these assays?
HGIII-sPLA2 inh: inactive; Exocytosis inh: inactive; Bfl-1 A1 inh: inactive; MC4R barr agon: inactive; MC4R antag cAMP: inactive; NTR1 agonist: inactive

What do the screens show for `COc1ccc(CCn2c(C)cc(C(=O)COC(=O)c3cnc(C)cn3)c2C)cc1`?
HGIII-sPLA2 inh: inactive; Exocytosis inh: inactive; Bfl-1 A1 inh: inactive; MC4R barr agon: inactive; MC4R antag cAMP: inactive; NTR1 agonist: inactive

How did O=C(C1CCC1)N1CCc2cc(S(=O)(=O)C3CCN(Cc4ccc(F)cc4)CC3)ccc21 do in these assays?
HGIII-sPLA2 inh: inactive

What do the screens show for `CN(C)CCCN(C(=O)c1ccc2c(c1)CCCC2)c1nc2ccc(Cl)cc2s1`?
HGIII-sPLA2 inh: inactive; Exocytosis inh: inactive; Bfl-1 A1 inh: inactive; MC4R barr agon: 9.1; MC4R antag cAMP: inactive; NTR1 agonist: inactive

How did CCOC(=O)C1=C(CSc2nccn2C)NC(=O)NC1c1ccc2c(c1)OCO2 (stereo not given) do in these assays?
HGIII-sPLA2 inh: inactive; Exocytosis inh: inactive; Bfl-1 A1 inh: inactive; MC4R barr agon: 9.2; MC4R antag cAMP: inactive; NTR1 agonist: inactive

How did Cn1c(=O)c2cc(NC(=O)Cc3ccccc3F)ccc2n1Cc1ccc(Cl)cc1 do in these assays?
HGIII-sPLA2 inh: inactive; Exocytosis inh: inactive; MC4R barr agon: inactive; MC4R antag cAMP: inactive

What do the screens show for `Cc1ccc2nc(NNC(=O)c3ccc(S(=O)(=O)N4CCc5ccccc5C4)cc3)sc2c1`?
HGIII-sPLA2 inh: 33; Exocytosis inh: inactive; Bfl-1 A1 inh: inconclusive; MC4R barr agon: inactive; MC4R antag cAMP: inactive; NTR1 agonist: inactive

What do the screens show for `Cc1ccc(-c2cc(NC(=O)c3ccccc3)on2)cc1`?
HGIII-sPLA2 inh: inactive; Exocytosis inh: inactive; Bfl-1 A1 inh: inactive; MC4R barr agon: inactive; MC4R antag cAMP: inactive; NTR1 agonist: inactive

How did CC1CCCCN1S(=O)(=O)c1ccc(C(=O)N(CCCN(C)C)c2nc3ccc(Br)cc3s2)cc1 (stereo not given) do in these assays?
HGIII-sPLA2 inh: inactive; Exocytosis inh: inactive; Bfl-1 A1 inh: inactive; MC4R barr agon: 8.8; MC4R antag cAMP: inactive; NTR1 agonist: inactive

How did FC(F)(F)c1nc(NCc2ccccc2)c2nnn(Cc3ccccc3)c2n1 do in these assays?
HGIII-sPLA2 inh: inactive; Exocytosis inh: inactive; Bfl-1 A1 inh: inactive; MC4R barr agon: 8.4; MC4R antag cAMP: inactive; NTR1 agonist: inactive

Results for CC1(C)CC(=O)C=C(c2ccccc2-c2cccc(C(N)=O)c2)C1=O ?
HGIII-sPLA2 inh: inactive

Results for CC(C)(C)N(Cc1cn(Cc2ccccc2)nn1)S(=O)(=O)c1ccccc1Br ?
HGIII-sPLA2 inh: inactive

How did Oc1ccccc1-c1nc(N2CCCC2)c2ccccc2n1 do in these assays?
HGIII-sPLA2 inh: inactive; Exocytosis inh: inactive; Bfl-1 A1 inh: inactive; MC4R barr agon: inactive; MC4R antag cAMP: inactive; NTR1 agonist: inactive

How did Cc1sc2c3ccsc3ccc2[n+]1C do in these assays?
HGIII-sPLA2 inh: inactive; Exocytosis inh: 55.6; Bfl-1 A1 inh: inactive; MC4R barr agon: inactive; MC4R antag cAMP: inactive; NTR1 agonist: inactive

Results for CCCCc1cc(=O)oc2cc(C)cc(OCC(=O)Nc3cccnc3)c12 ?
HGIII-sPLA2 inh: inactive; Exocytosis inh: inactive; Bfl-1 A1 inh: inactive; MC4R barr agon: 8.7; MC4R antag cAMP: inactive; NTR1 agonist: inactive

How did COc1ccc(CCc2nnc(CCC(=O)N(C)Cc3ccnc4ccccc34)o2)cc1 do in these assays?
HGIII-sPLA2 inh: inactive; Exocytosis inh: inactive; Bfl-1 A1 inh: inactive; MC4R barr agon: inactive; MC4R antag cAMP: inactive; NTR1 agonist: inactive

What do the screens show for `C(=C\c1ccccc1)/CSc1nnc(COc2ccccc2)n1Cc1ccco1`?
HGIII-sPLA2 inh: inactive

How did COc1ccc(/C=N/NC(=O)c2nc(Cl)c(Cl)c(N)c2Cl)cc1COc1ccc(F)cc1F do in these assays?
HGIII-sPLA2 inh: inactive; Exocytosis inh: inactive; Bfl-1 A1 inh: inactive; MC4R barr agon: 10.6; MC4R antag cAMP: inactive; NTR1 agonist: inactive

What do the screens show for `COc1ccc(OC)c(NC(=O)CCCN2C(=S)NC(C)(C)CC2C)c1` (stereo not given)?
HGIII-sPLA2 inh: inactive; Exocytosis inh: inactive; Bfl-1 A1 inh: inactive; MC4R barr agon: inactive; MC4R antag cAMP: inactive; NTR1 agonist: inactive

How did C=CS(=O)(=O)c1ccc(Oc2ccc(S(=O)(=O)C=C)cc2)cc1 do in these assays?
HGIII-sPLA2 inh: inactive; Exocytosis inh: 89; Bfl-1 A1 inh: inactive; MC4R barr agon: inactive; MC4R antag cAMP: inactive; NTR1 agonist: 66

What do the screens show for `O=C(NCc1ccc2c(c1)OCO2)c1c(-c2ccccc2)sc2ccccc12`?
HGIII-sPLA2 inh: inactive; Exocytosis inh: inactive; Bfl-1 A1 inh: inactive; MC4R barr agon: 21.0; MC4R antag cAMP: inactive; NTR1 agonist: inactive

Results for CCOc1ccc(C(=O)Nc2ccc(Cl)cn2)cc1Cl ?
HGIII-sPLA2 inh: inactive; Exocytosis inh: inactive; Bfl-1 A1 inh: inactive; MC4R barr agon: 8.3; MC4R antag cAMP: inactive; NTR1 agonist: inactive

Results for CCC(CC)c1nnc(NC(=O)c2ccc(S(=O)(=O)N3CCc4ccccc4C3)cc2)s1 ?
HGIII-sPLA2 inh: inactive; Exocytosis inh: inactive; Bfl-1 A1 inh: inactive; MC4R barr agon: inactive; MC4R antag cAMP: inactive; NTR1 agonist: inactive

How did COc1ccc(CC(=O)N(c2ccccc2)c2nc(C)cs2)cc1 do in these assays?
HGIII-sPLA2 inh: inactive; Exocytosis inh: inactive; Bfl-1 A1 inh: inactive; MC4R barr agon: inactive; MC4R antag cAMP: inactive; NTR1 agonist: inactive

How did CNc1ccc(Br)cc(C(=O)/C=C/c2ccc(Cl)cc2Cl)c1=O do in these assays?
HGIII-sPLA2 inh: inactive; Exocytosis inh: 100.1; Bfl-1 A1 inh: inactive; MC4R barr agon: inactive; MC4R antag cAMP: inactive; NTR1 agonist: inactive

What do the screens show for `CCOC(=O)Nc1nnc(/C=C/c2ccc(OC)cc2)s1`?
HGIII-sPLA2 inh: inactive; Exocytosis inh: inactive; Bfl-1 A1 inh: inactive; MC4R barr agon: inactive; MC4R antag cAMP: inactive; NTR1 agonist: inactive

Assay outcomes: PubChem BioAssay, several laboratories
